According to ChEMBL document CHEMBL4316593 (Eur J Med Chem, 2019):

Legend:
[1] = Inhibition of RTK/PI3K/AKT/mTOR signaling in human U87 cells assessed as up regulation of mesencephalic astrocyte derived neurotrophic factor gene expression at cytotoxic IC50 measured after 48 hrs relative to control; type: cell-based
[2] = Inhibition of RTK/PI3K/AKT/mTOR signaling in human U87 cells assessed as up regulation of NARS gene expression at cytotoxic IC50 measured after 48 hrs relative to control; type: cell-based; settings: U-87MG ATCC
Method in brief: (§1)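 Cells were exposed for 48hrs at 37°C in humidified 5% CO₂ to the compound at its previously determined IC₅₀, with Cisplatin at its IC₅₀ and an untreated negative control alongside. Each condition was run in triplicate. RNA was isolated from all samples by the same protocol. Genes were called differentially expressed by DESeq2 at q-value < 0.05 and fold change > 1.5.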

[3] = Inhibition of RTK/PI3K/AKT/mTOR signaling in human U87 cells assessed as down regulation of SAFB2 gene expression at cytotoxic IC50 measured after 48 hrs relative to control; type: cell-based; settings: U-87MG ATCC; method in brief: as §1
[4] = Inhibition of RTK/PI3K/AKT/mTOR signaling in human U87 cells assessed as up regulation of lecithin retinol acyltransferase (phosphatidylcholine-retinol O-acyltransferase) gene expression at cytotoxic IC50 measured after 48 hrs relative to control; type: cell-based; settings: U-87MG ATCC
[5] = test system: U-87 MG; assay: Induction of apoptosis in human U87 cells assessed as change in TNFRSF10C gene expression at cytotoxic IC50 measured after 48 hrs […] relative to control; type: functional, U-87MG ATCC
Method in brief: (§2)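 U87 cells grown in MEM with 10% FBS at 37°C, 5% CO2. Cells exposed to IC50 of test compound for 48 hrs, alongside untreated and cisplatin controls, each condition in triplicate. RNA isolated and profiled; differential expression called with DESeq2 (q-value < 0.05, fold change > 1.5), fold change versus untreated.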

[6] = test system: U-87 MG; assay: Cell cycle arrest in human U87 cells assessed as change in MDM2 gene expression at cytotoxic IC50 measured after 48 hrs […] relative to control; type: functional, U-87MG ATCC
Method in brief: (§3)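 U87 expression profiling. Cells incubated 48hrs at 37°C, 5% CO₂ with the IC₅₀ concentration, alongside a cisplatin and an untreated control, in triplicate. RNA was isolated by one common protocol and profiled. DEGs were called with DESeq2 (q < 0.05, fold change > 1.5) and expressed as fold change versus untreated.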

[7] = Inhibition of RTK/PI3K/AKT/mTOR signaling in human U87 cells assessed as down regulation of HELLS gene expression at cytotoxic IC50 measured after 48 hrs relative to control; type: cell-based; settings: U-87MG ATCC; method in brief: as §2
[8] = test system: U-87 MG; assay: Induction of apoptosis in human U87 cells assessed as change in BCL2L1 gene expression at cytotoxic IC50 measured after 48 hrs […] relative to control; type: functional, U-87MG ATCC; method in brief: as §2
[9] = test system: U-87 MG; assay: Induction of oxidative stress in human U87 cells assessed as increase in redox level at cytotoxic IC50 measured after 5 hrs by H2DCFDA dye based fluorescence assay relative to control; type: functional, U-87MG ATCC
Method in brief: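 Cells grown overnight, exposed to IC50 for 5 hrs at 37°C with negative, positive (H2O2) and blank controls, plus solvent baseline. Pelleted, loaded with 2 µM H2DCFDA for 30 min at 37°C, washed, resuspended in warm medium, 20 min at room temperature. Fluorescence read at ex 485/em 535 nm.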

[10] = Inhibition of RTK/PI3K/AKT/mTOR signaling in human U87 cells assessed as down regulation of CDK5RAP2 gene expression at cytotoxic IC50 measured after 48 hrs relative to control; type: cell-based; settings: U-87MG ATCC; method in brief: as §2
[11] = Inhibition of RTK/PI3K/AKT/mTOR signaling in human U87 cells assessed as down regulation of TSPAN33 gene expression at cytotoxic IC50 measured after 48 hrs relative to control; type: cell-based; settings: U-87MG ATCC; method in brief: as §1
[12] = Inhibition of RTK/PI3K/AKT/mTOR signaling in human U87 cells assessed as up regulation of INHBE gene expression at cytotoxic IC50 measured after 48 hrs relative to control; type: cell-based; settings: U-87MG ATCC; method in brief: as §1
[13] = test system: U-87 MG; assay: Induction of apoptosis in human U87 cells assessed as decrease in caspase-3/7 activation at cytotoxic IC50 measured after 5 hrs by caspase-glo 3/7 luminescence assay relative to control; type: functional, U-87MG ATCC; parameters: scale not given: the % may be the effect or the level left
Method in brief: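 Cells grown overnight in 96-well format, then given IC50 for 5 hrs at 37°C, 5% CO2, with negative, positive and blank (medium+DMSO+dye) wells. Equilibrated 30 min at room temperature, Caspase-Glo 3/7 reagent added 1:1 in the dark, luminescence read at 1 hr. Fold change = (test−blank)/(control−blank). Triplicate measurements, at least two independent experiments.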

[14] = Inhibition of RTK/PI3K/AKT/mTOR signaling in human U87 cells assessed as down regulation of NAAA gene expression at cytotoxic IC50 measured after 48 hrs relative to control; type: cell-based; settings: U-87MG ATCC; method in brief: as §1
[15] = Inhibition of RTK/PI3K/AKT/mTOR signaling in human U87 cells assessed as down regulation of CCDC186 gene expression at cytotoxic IC50 measured after 48 hrs relative to control; type: cell-based; settings: U-87MG ATCC; method in brief: as §2
[16] = Inhibition of RTK/PI3K/AKT/mTOR signaling in human U87 cells assessed as down regulation of GPATCH11 gene expression at cytotoxic IC50 measured after 48 hrs relative to control; type: cell-based; settings: U-87MG ATCC; method in brief: as §2
[17] = test system: U-87 MG; assay: Induction of apoptosis in human U87 cells assessed as change in GADD45A gene expression at cytotoxic IC50 measured after 48 hrs […] relative to control; type: functional, U-87MG ATCC; method in brief: as §2
[18] = test system: U-87 MG; assay: Induction of DNA damage in human U87 cells assessed as change in TRIAP1 gene expression at cytotoxic IC50 measured after 48 hrs […] relative to control; type: functional, U-87MG ATCC; method in brief: as §2
[19] = test system: LN-229; assay: Induction of apoptosis in human LN229 cells assessed as apoptotic cells at cytotoxic IC50 measured after 48 hrs by Annexin V-FITC/propidium iodide staining based flow cytometry (reference value: 29.3%); type: functional
[20] = Inhibition of RTK/PI3K/AKT/mTOR signaling in human U87 cells assessed as up regulation of EPS8 like 2 gene expression at cytotoxic IC50 measured after 48 hrs relative to control; type: cell-based; settings: U-87MG ATCC; method in brief: as §1
[21] = Inhibition of RTK/PI3K/AKT/mTOR signaling in human U87 cells assessed as down regulation of FAM222A gene expression at cytotoxic IC50 measured after 48 hrs relative to control; type: cell-based; settings: U-87MG ATCC; method in brief: as §2
[22] = Inhibition of RTK/PI3K/AKT/mTOR signaling in human U87 cells assessed as up regulation of FAM131C gene expression at cytotoxic IC50 measured after 48 hrs relative to control; type: cell-based; settings: U-87MG ATCC; method in brief: as §1
[23] = test system: U-87 MG; assay: Induction of DNA damage in human U87 cells assessed as change in MDM2 gene expression at cytotoxic IC50 measured after 48 hrs […] relative to control; type: functional, U-87MG ATCC; method in brief: as §3
[24] = test system: U-87 MG; assay: Cytotoxicity against human U87 cells assessed as reduction in cell proliferation up to 200 uM by trypan blue dye-based cell counting analysis; type: functional; settings: U-87MG ATCC, TDE = time-dependent effect
Method in brief: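 U87 cells grown 24hrs, then treated for 5hrs with 0-200 μM. Viability by trypan blue exclusion; mean ± S.E.M, n = 4 per group, one-way ANOVA.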

[25] = Inhibition of RTK/PI3K/AKT/mTOR signaling in human U87 cells assessed as up regulation of fibroblast growth factor 19 gene expression at cytotoxic IC50 measured after 48 hrs relative to control; type: cell-based

`CC(=O)C(=NNc1ccccc1C#N)C(C)=O` gave a log2FC [1] of 0.684, a log2FC [2] of 0.53 and a log2FC [3] of -0.69. For the same compound, the log2FC [4] was 1.23, the log2FC [5] was 3.078 and the “fold change (FC)” value [6] was 1.471. It also gave a log2FC [7] of -1.06, a log2FC [8] of 0.9994 and an Activity [9] of 9.5%. The log2FC [10] was -0.519, the log2FC [11] was -0.666 and the log2FC [12] was 2.96. For the same compound, the Activity [13] was 60.2%, the log2FC [14] was -1.57 and the log2FC [15] was -0.865. The log2FC [16] was -1.69, the log2FC [17] was -0.9679 and the “fold change (FC)” value [18] was 2.018. For the same compound, the Activity [19] was 57.3%, the log2FC [20] was 0.818 and the log2FC [21] was -1.4. For the same compound, the log2FC [22] was 2.04, the “fold change (FC)” value [23] was 1.471 and the Activity [24] was “Tde”. It also gave a log2FC [25] of 0.722.
